Source: ChEMBL document CHEMBL4052702 (Bioorg Med Chem Lett, 2017)
Activity calls are given as the source filed them. The rule behind the calls is not given here.

What was measured:
Histone deacetylase 2 [1] = target: T1, Histone deacetylase 2 (Homo sapiens, UniProt Q92769); experiment: Inhibition of HDAC2 (unknown origin) assessed as remaining enzyme activity at 1.6 x 10^-5 M by ELISA-based assay
[2] = Inhibition of HDAC in human HeLa-S3 cells lysates pre-incubated for 15 mins before HDAC-Glo I/II substrate addition and measured after 30 mins post substrate addition; assay type: cell-based
Homo sapiens [3] = species: Homo sapiens; experiment: Inhibition of HDAC in human HeLa-S3 cells lysates assessed as remaining enzyme activity at 1.25 x 10^-6 M pre-incubated for 15 mins before HDAC-Glo I/II substrate addition and measured after 30 mins post substrate addition; assay type: cell-free
Histone deacetylase 3 [4] = target: T2, Histone deacetylase 3 (Homo sapiens, UniProt O15379); experiment: Inhibition of HDAC3 (unknown origin) assessed as remaining enzyme activity at 8 x 10^-6 M by ELISA-based assay
Histone deacetylase 1 [5] = target: T3, Histone deacetylase 1 (Homo sapiens, UniProt Q13547); experiment: Inhibition of HDAC1 (unknown origin) assessed as remaining enzyme activity at 8 x 10^-6 M by ELISA-based assay
Histone deacetylase 3 [6] = target: T2, Histone deacetylase 3; experiment: Inhibition of HDAC3 (unknown origin) assessed as remaining enzyme activity at 1.6 x 10^-5 M by ELISA-based assay
Histone deacetylase 2 [7] = target: T1, Histone deacetylase 2; experiment: Inhibition of HDAC2 (unknown origin) assessed as remaining enzyme activity at 8 x 10^-6 M by ELISA-based assay
Homo sapiens [8] = species: Homo sapiens; experiment: Inhibition of HDAC in human HeLa-S3 cells lysates assessed as remaining enzyme activity at 5 x 10^-6 M pre-incubated for 15 mins before HDAC-Glo I/II substrate addition and measured after 30 mins post substrate addition; assay type: cell-free
Histone deacetylase 3 [9] = target: T2, Histone deacetylase 3; experiment: Inhibition of HDAC3 (unknown origin) assessed as remaining enzyme activity at 1.25 uM by ELISA-based assay
In short: (§1)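 Isoform screen by ELISA-based HDAC activity assay against HDAC1, HDAC2, HDAC3 and HDAC6. Each analog was tested at one final concentration: 0.025, 0.125, 0.25 or 1.25 µM. Read-out is percent deacetylase activity remaining, given as the mean with standard error of at least two independent trials.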

Homo sapiens [10] = species: Homo sapiens; experiment: Inhibition of HDAC in human HeLa-S3 cells lysates assessed as remaining enzyme activity at 1 x 10^-5 M pre-incubated for 15 mins before HDAC-Glo I/II substrate addition and measured after 30 mins post substrate addition; assay type: cell-free
Histone deacetylase 1 [11] = target: T3, Histone deacetylase 1; experiment: Inhibition of HDAC1 (unknown origin) assessed as remaining enzyme activity at 1.25 uM by ELISA-based assay; in short: as §1
Histone deacetylase 2 [12] = target: T1, Histone deacetylase 2; experiment: Inhibition of HDAC2 (unknown origin) assessed as remaining enzyme activity at 1.25 uM by ELISA-based assay; in short: as §1
Homo sapiens [13] = species: Homo sapiens; experiment: Inhibition of HDAC in human HeLa-S3 cells lysates assessed as remaining enzyme activity at 2.5 x 10^-6 M pre-incubated for 15 mins before HDAC-Glo I/II substrate addition and measured after 30 mins post substrate addition; assay type: cell-free
Homo sapiens [14] = species: Homo sapiens; experiment: Inhibition of HDAC in human HeLa-S3 cells lysates assessed as remaining enzyme activity at 2 x 10^-5 M pre-incubated for 15 mins before HDAC-Glo I/II substrate addition and measured after 30 mins post substrate addition; assay type: cell-free
Histone deacetylase 3 [15] = target: T2, Histone deacetylase 3; experiment: Inhibition of HDAC3 in human U937 cells assessed as increase in acetylated-histone H3 level at 10 to 40 uM incubated for 18 hrs by Western blot method; assay type: cell-based
In short: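 U937 cells were treated with 10–40 µM compound, with a 1% DMSO vehicle control. Cells were then lysed and the lysates run on SDS-PAGE and transferred to PVDF. Blots were probed for histone H3 acetyl-Lys9, which reports class I HDAC (1, 2, 3) inhibition, with GAPDH as the loading control. Repeat trials were run.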

[16] = target: T4, Protein deacetylase HDAC6 (Homo sapiens) (UniProt Q9UBN7); experiment: Inhibition of HDAC6 (unknown origin) assessed as remaining enzyme activity at 1.25 uM by ELISA-based assay
T4 sequence (whole entry): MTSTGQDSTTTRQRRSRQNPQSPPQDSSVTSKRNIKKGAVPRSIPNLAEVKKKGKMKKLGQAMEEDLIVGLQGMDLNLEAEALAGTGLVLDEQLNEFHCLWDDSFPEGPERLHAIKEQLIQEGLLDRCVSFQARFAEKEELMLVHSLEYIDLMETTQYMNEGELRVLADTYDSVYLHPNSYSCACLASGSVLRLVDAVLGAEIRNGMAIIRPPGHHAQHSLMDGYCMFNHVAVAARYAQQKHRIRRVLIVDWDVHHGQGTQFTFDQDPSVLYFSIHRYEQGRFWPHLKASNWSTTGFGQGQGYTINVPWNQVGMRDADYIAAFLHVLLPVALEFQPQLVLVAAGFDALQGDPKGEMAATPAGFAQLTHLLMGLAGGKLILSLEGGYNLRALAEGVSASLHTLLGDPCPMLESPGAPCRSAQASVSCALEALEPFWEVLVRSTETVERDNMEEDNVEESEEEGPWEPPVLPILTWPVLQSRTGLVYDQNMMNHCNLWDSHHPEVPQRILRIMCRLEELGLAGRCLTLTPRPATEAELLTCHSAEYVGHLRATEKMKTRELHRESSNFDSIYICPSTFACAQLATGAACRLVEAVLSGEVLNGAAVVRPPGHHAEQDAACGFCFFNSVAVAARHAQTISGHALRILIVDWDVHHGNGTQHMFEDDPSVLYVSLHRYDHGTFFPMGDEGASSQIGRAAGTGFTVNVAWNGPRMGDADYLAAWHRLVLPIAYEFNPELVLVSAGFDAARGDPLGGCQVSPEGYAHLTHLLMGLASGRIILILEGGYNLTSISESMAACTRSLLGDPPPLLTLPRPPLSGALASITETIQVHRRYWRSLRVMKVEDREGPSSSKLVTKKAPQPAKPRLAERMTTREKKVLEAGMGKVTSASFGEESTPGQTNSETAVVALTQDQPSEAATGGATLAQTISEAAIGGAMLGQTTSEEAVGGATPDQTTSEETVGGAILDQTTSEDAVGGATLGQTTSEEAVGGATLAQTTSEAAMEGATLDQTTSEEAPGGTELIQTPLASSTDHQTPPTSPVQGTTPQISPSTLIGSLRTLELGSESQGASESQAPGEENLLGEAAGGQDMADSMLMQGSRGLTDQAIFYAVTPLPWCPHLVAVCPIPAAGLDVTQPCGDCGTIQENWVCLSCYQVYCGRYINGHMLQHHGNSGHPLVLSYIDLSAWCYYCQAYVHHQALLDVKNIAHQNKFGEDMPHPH
In short: (§2)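 Single-concentration isoform screen using an ELISA-based HDAC activity assay, run in parallel against HDAC1, HDAC2, HDAC3 and HDAC6. Read-out is percent deacetylase activity remaining, given as the mean of at least two independent trials with standard error.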

[17] = target: T4, Protein deacetylase HDAC6 (Homo sapiens); experiment: Inhibition of HDAC6 (unknown origin) assessed as remaining enzyme activity at 0.25 uM by ELISA-based assay; in short: as §2
Histone deacetylase 2 [18] = target: T1, Histone deacetylase 2; experiment: Inhibition of HDAC2 (unknown origin) assessed as remaining enzyme activity at 5 x 10^-7 M by ELISA-based assay
Histone deacetylase 3 [19] = target: T2, Histone deacetylase 3; experiment: Inhibition of HDAC3 (unknown origin) assessed as remaining enzyme activity at 0.25 uM by ELISA-based assay; in short: as §1

T3 sequence (Q13547 whole entry): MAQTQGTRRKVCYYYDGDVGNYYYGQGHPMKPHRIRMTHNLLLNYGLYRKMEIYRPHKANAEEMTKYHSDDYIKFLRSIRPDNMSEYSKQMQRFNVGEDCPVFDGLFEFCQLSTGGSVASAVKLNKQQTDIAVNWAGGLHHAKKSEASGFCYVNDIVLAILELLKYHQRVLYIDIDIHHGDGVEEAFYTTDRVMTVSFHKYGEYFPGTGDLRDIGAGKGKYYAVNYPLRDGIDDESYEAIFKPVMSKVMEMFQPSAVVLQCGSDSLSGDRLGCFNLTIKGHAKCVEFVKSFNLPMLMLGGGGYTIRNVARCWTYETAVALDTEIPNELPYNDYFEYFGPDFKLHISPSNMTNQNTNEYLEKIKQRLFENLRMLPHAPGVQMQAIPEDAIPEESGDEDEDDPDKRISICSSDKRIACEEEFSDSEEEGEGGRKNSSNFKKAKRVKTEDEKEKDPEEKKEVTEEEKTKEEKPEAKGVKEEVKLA
T1 sequence (Q92769 whole entry): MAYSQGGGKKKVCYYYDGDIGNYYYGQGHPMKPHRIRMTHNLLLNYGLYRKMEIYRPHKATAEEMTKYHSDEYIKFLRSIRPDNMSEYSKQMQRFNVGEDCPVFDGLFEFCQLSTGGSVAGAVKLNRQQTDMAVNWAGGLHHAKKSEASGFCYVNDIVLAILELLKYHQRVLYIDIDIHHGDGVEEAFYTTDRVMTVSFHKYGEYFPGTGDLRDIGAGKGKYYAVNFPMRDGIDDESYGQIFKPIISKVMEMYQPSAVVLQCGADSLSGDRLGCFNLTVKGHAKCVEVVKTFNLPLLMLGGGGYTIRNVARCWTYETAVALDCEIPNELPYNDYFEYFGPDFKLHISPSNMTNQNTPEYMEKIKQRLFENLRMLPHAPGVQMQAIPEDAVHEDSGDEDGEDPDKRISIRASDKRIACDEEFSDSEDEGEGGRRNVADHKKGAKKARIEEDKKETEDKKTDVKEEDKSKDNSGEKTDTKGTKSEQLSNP
T2 sequence (O15379 whole entry): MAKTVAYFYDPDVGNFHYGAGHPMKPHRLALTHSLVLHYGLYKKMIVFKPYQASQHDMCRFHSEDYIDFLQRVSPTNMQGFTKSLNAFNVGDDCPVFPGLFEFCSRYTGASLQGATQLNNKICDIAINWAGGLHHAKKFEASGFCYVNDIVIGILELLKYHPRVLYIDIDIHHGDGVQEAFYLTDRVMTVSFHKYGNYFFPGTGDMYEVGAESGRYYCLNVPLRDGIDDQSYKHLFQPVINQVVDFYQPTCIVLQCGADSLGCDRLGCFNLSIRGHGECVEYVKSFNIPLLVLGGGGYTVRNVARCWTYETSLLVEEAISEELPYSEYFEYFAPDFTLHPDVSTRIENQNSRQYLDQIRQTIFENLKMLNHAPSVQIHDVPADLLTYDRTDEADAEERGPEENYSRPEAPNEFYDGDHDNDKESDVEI

Activity (Histone deacetylase 2 [1]) | IC50 [2] | Activity (Histone deacetylase 3 [4]) | Activity (Histone deacetylase 1 [5]) | Activity (Histone deacetylase 3 [6]) | Activity (Histone deacetylase 2 [7]) | Activity (Histone deacetylase 3 [9]) | Activity (Histone deacetylase 1 [11]) | Activity (Histone deacetylase 2 [12]) | inhibition (Histone deacetylase 3 [15]) | Activity [16] | Activity [17] | Activity (Histone deacetylase 2 [18]) | Activity (Histone deacetylase 3 [19]) | SMILES | Activity (Homo sapiens [3]) | Activity (Homo sapiens [8]) | Activity (Homo sapiens [10]) | Activity (Homo sapiens [13]) | Activity (Homo sapiens [14])
19% | 6.2 µM | 43% | 27% | 23% | 30% | 74% | 69% | 74% | Active | 17% | – | – | – | O=C(CCCC(CCC(=O)Nc1ccccc1)Cc1ccccc1)NO (stereo not given) | 93% | 56% | 33% | 78% | 17%
14% | 6.5 µM | 27% | 22% | 12% | 21% | 71% | 64% | 72% | – | 28% | – | – | – | CCCCCCC(CCCC(=O)NO)CCC(=O)Nc1ccccc1 (stereo not given) | 92% | 58% | 35% | 83% | 15%
– | 5 µM | – | – | – | – | – | – | – | – | – | 35% | 73% | 74 to 92% | CCCCC(CCCC(=O)NO)CCC(=O)Nc1ccccc1 (stereo not given) | – | – | – | – | –
